Source: ChEMBL document CHEMBL4513216, “Probing the Open Global Health Chemical Diversity Library for Multistage-Active Starting Points for Next-Generation Antimalarials” (ACS Infect Dis, 2020)

Assay: Toxicity liver stage against HepG2, at 10uM
Format: cell-based
Set-up: test concentration 10 uM, cell line HepG2-A16-CD81EGFP
Conditions: human, HepG2-A16-CD81EGFP cells; read-out: INHIBITION
How it was run: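 Uninfected HepG2-A16-CD81EGFP cells, 3 × 10^3 per well, 1536-well, plated on prespotted compound at 10 μM final, parasite-free screening media added to match infected plates; puromycin 10 μM positive, DMSO 0.5% negative; run in parallel with 48 h PbLuc assay at 37 °C, 5% CO2; viability by CellTiter-Glo luminescence, normalized to controls.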

Compound	cytotoxicity at 10 µM [%]
COCC(=O)N[C@H](C)c1c(-c2ccc(OC)cc2)noc1C(=O)O	0.588
CCn1cc(-c2nn3c(C(F)(F)F)nnc3s2)cn1	-12.3
CC1CCc2[nH]c(=O)c(C(=O)N3CCc4ccccc4C3)cc2C1 (stereo not given)	-6.77
CCN(c1ccsc1C(=O)N1CCCCC1)S(=O)(=O)c1ccccc1	9.78
O=C(c1ccsc1)N1C[C@@H]2CCN(C(=O)c3cccc(F)c3)[C@@H]2C1	1.47
c1cncc(CN2CCC3(CCCN(c4nncs4)C3)C2)c1 (stereo not given)	-144
CC(C)CN1CCC2(CC(C(=O)NCc3cccnc3)=NO2)C1 (stereo not given)	-5.99
O=C(Nc1cnn(Cc2ccc(F)cc2Cl)c1)C1CC1	-4.83
Cn1ncc(C(=O)N2CCN(S(C)(=O)=O)CC2)c1Cl	7.58
COc1cc(-c2n[nH]c(CCN)n2)cc(OC)c1OC	-0.297
Cc1nc(N2CCCC2)ncc1-c1cc(O)nc(N2CCCC2)n1	6.79
CCOc1ccc(N2CCCN=C2NC(=O)c2ccccc2C)cc1	-6.69
CN1CCN(C(=O)CCn2nnc3ccccc32)CC(C(N)=O)C1 (stereo not given)	2.24
Cc1cc(Cc2ccccc2C)cc(C2CCCNC2)n1 (stereo not given)	-3.59
CC(C)CC(NC(=O)c1cccs1)c1nc2cccnc2n1C (stereo not given)	7.27
Cc1nn(C)cc1NC(=O)CC1CCN(C(=O)Cc2ccccc2)CC1	1.96
O=C1CCC[C@]2(CN(S(=O)(=O)C3CCCCC3)C[C@H]2c2cccnc2)N1	-12.4
Cc1cc(C)nc(N2CCOC(C)(C(=O)N(C)C)C2)n1 (stereo not given)	-3.04
Cc1nc(CCC(N)=O)cc(C2CCNCC2)n1	-15.1
O=C(N[C@@H]1CN(Cc2cccc3[nH]ccc23)C[C@H]1O)c1cscn1	-2.86
Cc1cccc(NCC(=O)NC2(C#N)CCCC2)c1C(=O)N1CCCC1	-0.69
Cc1ccc(C(C)NC(=O)Cc2c(C)nc3cc(=O)[nH]n3c2C)s1 (stereo not given)	-0.159

Compound	cytotoxicity at 10 µM [%]
CN(C)CCN(Cc1ccc(Cl)cc1)C(=O)c1ccn(C)c(=O)c1	-5.22
CCc1nnsc1C(=O)NCCCC(CC)(CC)C1OCCO1	5.95
O=C(Cc1ccon1)N(CCC(F)(F)F)C1CCCC1	-9.36
Cc1ccc(S(N)(=O)=O)cc1C(=O)NC1CCN(C2CC2)CC1	13.3
COc1c(Cl)cc(Cl)cc1CN1CCC(C(N)=O)C1 (stereo not given)	11.9
COc1cccc(CC(=O)NCCc2nnc3n2CCCCC3)c1	-18.4
Cc1cc(C)n(C2CN(Cc3nc4cc(Cl)ccc4n3C)C2)n1	-2.35
Cn1c(CN2CCCC(N3CCCCCC3)C2)cc(=O)n(C)c1=O (stereo not given)	-1.85
CC(NC(=O)Nc1cccnc1N1CCOCC1)c1ccccn1 (stereo not given)	0.456
O=C(NC1CCCOc2cc(Cl)ccc21)c1ccc(=O)[nH]n1 (stereo not given)	1.5
Cc1ccsc1C(Cc1ccccc1)NC(=O)CSCC(N)=O (stereo not given)	8.13
COCc1nc2cc(NCc3ncc[nH]3)ccc2o1	-4.52
Cc1cccc(NC(=O)[C@@H]2CCCN2Cc2nc(C)c(C)o2)n1	-4.34
CNC(=O)CS(=O)(=O)Cc1coc(-c2cccc(F)c2)n1	1.28
COC(=O)NCC(=O)N1CCc2cc(Cl)cc(Cl)c2C1	0.598
O=C(NCC1(CO)CC1)NC(c1nccs1)C1CC1 (stereo not given)	1.23
O=C(c1cccc(F)c1Cl)N(CCO)CC1CC1	0.684
c1ccc(-c2nnc(CNCC3CCCN3c3cccnn3)o2)cc1 (stereo not given)	-10.5
CN(Cc1nnc(C2CC2)n1C)C1CCN(CCc2ccncc2)C1 (stereo not given)	-4.56
CCOc1ncccc1NC(=O)c1cccs1	0.932
CNC(=O)c1cccc(CCNc2ccc(C#N)cn2)c1	-3.67
COc1ccc(F)cc1C[S+]([O-])CC(=O)NCc1ccccc1 (stereo not given)	-8.97

Compound	cytotoxicity at 10 µM [%]
Cc1cc(C)cc(NC(=O)CC2CN(Cc3ccccc3)CCO2)c1 (stereo not given)	-8.46
CC(C)(CCS(C)(=O)=O)CNC(=O)NC1CCCCC1(C)C (stereo not given)	11.3
COCCOc1ccc(CNc2nc3ccccc3o2)cn1	7.45
Cc1ccc(NC(=O)c2ncc(C(N)=O)cc2Cl)cc1F	-3.53
O=C(NCC(CO)Cc1ccc(Cl)cc1)c1ccncc1F (stereo not given)	-4.84
O=S(=O)(Cc1ccc(F)c(Cl)c1)NCCOc1cccnc1	-49.9
Cc1cnn(CCCNC2Cc3ccccc3C2)c1	3.34
COc1ccccc1C1(CNc2ncc(S(N)(=O)=O)s2)CC1	-3.6
Cc1cc(C)c(CNC(=O)NCc2nnc3n2CCCC3)c(=O)[nH]1	-5.34
O=S(=O)(Cc1ccc(F)c(Cl)c1)NC(CO)c1ccco1 (stereo not given)	-3.49
Cc1nn(C)c(C)c1CCC(=O)Nc1cn(C)c(=O)n(C)c1=O	20.6
CCSCCC(=O)Nc1ncn(Cc2cccnc2)n1	25.1
COc1cccc(S(=O)(=O)CCN2CCCCC2)c1	2.37
Cc1ccc(CC(=O)NC(C)C(=O)N2CCS(=O)(=O)CC2)cc1 (stereo not given)	1.73
Cc1csc(CNC(=O)NC2CCN(c3ncccn3)CC2)n1	-10.6
COCC(=O)N(C)Cc1ccc(Cl)c(Cl)c1	-5.13
CS(=O)(=O)N1CCO[C@@H]2CN(C(=O)N3CCOCC3)CC[C@@H]2C1	-105
Cc1noc(C)c1C(=O)N1C[C@@H]2C[C@@H](c3ccncn3)O[C@@H]2C1	-70
CCn1ncnc1CN1CCC(CNC(=O)c2cccnc2O)C1 (stereo not given)	7.06
CN(Cc1cccnc1)c1nc(-c2ccccn2)nc2c1CCNCC2	3.64
CC(C)(C)c1cc(=O)[nH]c(-c2ccccc2CN2CCC[C@@H](O)C2)n1	-43.3
COCCn1ccnc1C1CCN(c2cccc(C(=O)O)n2)CC1	-2.74

Compound	cytotoxicity at 10 µM [%]
Cc1cccc(C(Nc2nccc(-c3ccc(C)nc3C)n2)C2CC2)n1 (stereo not given)	0.74
CCN(CC)C(=O)[C@@H]1C[C@@H](N)CN1C(=O)c1cc2c([nH]c1=O)CCC2	-2.79
Cc1n[nH]c(C)c1C(N)C(=O)NCCc1csc(C(C)C)n1 (stereo not given)	-8.64
Cc1cc(CNCC2(O)CCCN(CCCc3ccccc3)C2=O)n[nH]1 (stereo not given)	-2.4
Cn1c(Cn2cccn2)nnc1C1CCN(Cc2ccccc2Cl)CC1	-0.4
COc1cccc(C2CCCN2C(=O)c2cc3c(nc2OC)CCC3)c1 (stereo not given)	-10.2
O=C(c1ccc2c(c1)OCO2)N1C[C@@H](CN2CCCCC2)[C@@H](CO)C1	-4.06
COc1cccc(-c2noc(-c3ccc(N4CC(N)C4)nc3)n2)c1OC	-4.8
CCCSc1nc(O)c(CC)c(=O)n1-c1ccccc1	2.77
CC(O)CN1CCc2onc(-c3ccccc3F)c2C1 (stereo not given)	0.963
CCCN1CC2(CCN(C)CC2)CC1C(=O)NCCn1ccc(C)n1 (stereo not given)	-5.64
COCc1cc(CN(C)C(=O)c2c[nH]nc2-c2cccc(F)c2)n[nH]1	0.445
O=C(O)c1ccnc(-c2ccnc(NCCc3cscn3)n2)c1	0.852
COc1cc(N2CCC(c3nccn3CCCN(C)C)CC2)nc(N)n1	-7.41
O=C(N[C@H]1CN(c2ccncc2)C[C@@H]1C1CC1)C1CCOCC1	-11.8
COCCNS(=O)(=O)c1ccc2c(c1)CCN(C(=O)c1cncn1C)C2	9.65
N#Cc1ccc(C2CC(=O)Nc3c2cnn3C2CCCC2)cc1 (stereo not given)	13.2
CCn1cnnc1C1CCN(C(=O)c2cc(C)n(CC)c2C)CC1	-6.08
N#Cc1cccc(CN2CCCC2Cn2cccn2)c1 (stereo not given)	-2.78
O=C(N1CCCC(n2cncn2)C1)C1(c2cccc(F)c2)CCC1 (stereo not given)	0.322
CCc1nnsc1C(=O)N1CCCC(n2nc(C)nc2C)C1 (stereo not given)	4.63
Cc1ccc(CN(C)C(=O)c2scnc2C)cc1	-6.8

Compound	cytotoxicity at 10 µM [%]
CC(=O)N1CCCN(C(=O)NCCCn2cncn2)CC1	-10.1
O=C(N1CCOCC1)N1CCN(CC(O)c2ccc(F)cc2)CC1 (stereo not given)	-2.42
Cc1cc(CN(C)C(=O)c2ccc(Cl)c(N3CCCC3=O)c2)no1	-14.5
CCOc1ccnc(N2CCN(C(=O)c3cn[nH]c3C)CC2)n1	3.54
CC(NC(=O)NCCCO)c1ccc2c(c1)NC(=O)CO2 (stereo not given)	-3.05
Cc1ccc(-c2noc(CN3CCc4nn(C)c(=O)cc4C3)n2)cc1	-8.78
O=C(c1cncc2ccccc12)N1CCC[C@@H]1CO	2.37
CCN(Cc1ccco1)C(=O)Nc1cc(C(F)(F)F)c[nH]c1=O	-2.6
NC(=O)Cn1cc(NC(=O)N2CCCC2)cn1	-8.67
Cc1nn(C)c(C)c1C1CCCN1C(=O)c1cc[nH]n1 (stereo not given)	1.35
CC(NC(=O)NCCCNS(C)(=O)=O)c1ccncc1 (stereo not given)	1.08
CCC(CO)NCc1ccc(-c2ccc(Br)cc2)o1 (stereo not given)	-5
O=C(NC1CCCC1)c1ccnc(C2CCNCC2)c1	-11.3
Cc1ncsc1C(=O)NCC1CCC2(CCNCC2)CO1 (stereo not given)	19.1
CCc1ccc(CN2CC[C@H]3C[C@H](c4nnc(C)[nH]4)O[C@@H]3C2)o1	-8.51
c1cnc(NCc2nnn3c2CN(Cc2ccco2)CCC3)nc1	9.08
C1CC(CO[C@@H]2CC[C@H]3[C@H]2OCCN3CC2CC2)CCO1	11.4
Cc1ccc(CN2CC(C(=O)N3CCCC3)C3(CCOCC3)C2)s1 (stereo not given)	-0.152
Cc1ccc(CN2C[C@@H]3[C@@H](C(=O)N4CCCC4)CCS(=O)(=O)[C@@H]3C2)cc1	0.411
CCOC1CC2(CCN(Cc3nccn3C)CC2)C1	-144
CO[C@H]1CCN(Cc2ccccn2)[C@@H]2CN(Cc3ccco3)C[C@H]12	-7.76
C=C1C(C)(C)[C@@H]2CC[C@]1(C(=O)N1CCC(n3cc(CCO)nn3)CC1)C2	-4.28
